From ChEMBL document CHEMBL4033786, “Discovery of Novel 1-Cyclopentenyl-3-phenylureas as Selective, Brain Penetrant, and Orally Bioavailable CXCR2 Antagonists” (J Med Chem, 2018)

Columns and labels:
Mus musculus = assay: Antiinflammatory activity in C57Bl/6 mouse air pouch model assessed as inhibition of carrageenan-induced neutrophil infiltration administered po bid starting from day 3 post air reinflation at 4 hrs post carrageenan induction measured on day 6 post last dose; assay type: functional, organism-based
Procedure, shortened: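 Male C57Bl/6 mice aged 6–8 weeks received 5 mL air dorsally under pentobarbital on day 0, with 2.5 mL re-inflations on days 3 and 6. Oral dosing of vehicle or 1, 3 or 10 mg/kg BID ran from day 3; on day 6 dosing preceded re-inflation and 1 mL 2% carrageenan. At 4 h the pouch was lavaged with 4 mL PBS, and neutrophils were counted on Giemsa-stained cytospins as % of vehicle. One-way ANOVA with Bonferroni.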

[1] = biological target: T1, C-X-C chemokine receptor type 2 (Homo sapiens, UniProt P25025); assay: Antagonist activity at TEV protease cleavage site linked GAL4-VP16-fused recombinant human CXCR2 expressed in cells assessed as inhibition of […] human CXCL1-stimulated beta-arrestin recruitment by CCF4-AM-fluorescence based FRET assay; assay type: cell-based; conditions: read-out: IC50
T1 sequence (P25025 whole entry): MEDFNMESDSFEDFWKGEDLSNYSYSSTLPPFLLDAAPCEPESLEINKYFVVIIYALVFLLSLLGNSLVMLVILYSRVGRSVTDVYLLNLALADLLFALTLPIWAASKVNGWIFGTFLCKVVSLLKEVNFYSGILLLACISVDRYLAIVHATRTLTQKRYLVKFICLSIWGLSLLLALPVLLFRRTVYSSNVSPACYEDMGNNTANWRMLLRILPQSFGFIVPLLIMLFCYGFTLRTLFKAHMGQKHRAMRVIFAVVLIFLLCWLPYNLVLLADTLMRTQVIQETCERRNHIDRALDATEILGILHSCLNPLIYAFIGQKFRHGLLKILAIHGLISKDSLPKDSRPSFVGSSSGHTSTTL
Procedure, shortened: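 Stable cell line expressing recombinant human CXCR2 linked to a TEV site and Gal4-VP16. Cells were starved 24 h at 37 °C, 5% CO2, then resuspended at ~200,000 cells/mL. They were given compound in DMSO (concentration-response), stimulated with 80 nM hCXCL1 and incubated overnight at 37 °C. CCF4-AM substrate was then added for 2 h at RT in the dark.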

[2] = Unbound brain-to-blood concentration ratio in Han-Wistar SOA rat model at 2 mg/kg administered via oral gavage by UPLC/MS/MS analysis; assay type: ADME, organism-based; conditions: read-out: K(p,uu,brain)
Procedure, shortened: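 Male Han-Wistar rats given a single 2 mg/kg oral gavage as a suspension in DMSO:1% methylcellulose (1:99). Blood was taken by cardiac puncture under isoflurane at 0.25–7 h, diluted 1:3 with water, and brains were homogenized in 3-fold PBS. Samples were extracted by acetonitrile protein precipitation and quantified by UPLC/MS/MS. Kp = brain DNAUC0-7h/blood DNAUC0-7h; Kp,uu = Kp×Fu,br/Fu,bl.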

Rattus norvegicus [3] = assay: Dose normalized AUC (0 to infinity) in Wistar rat at 2.41 mg/kg, po measured up to 4 hrs post dose; assay type: ADME, organism-based; conditions: in vivo
[4] = Oral bioavailability in Wistar rat at 2.41 mg/kg measured up to 4 hrs after dose; assay type: ADME, organism-based; conditions: in vivo
[5] = Cmax in dog at 1.29 mg/kg, po measured up to 4 hrs post dose; assay type: ADME, organism-based, Canis lupus familiaris; design: dose 1.29 mg/kg, route oral; conditions: in vivo
Canis familiaris = assay: Dose normalized AUC (0 to infinity) in dog at 1.29 mg/kg, po measured up to 4 hrs post dose; assay type: ADME, organism-based, Canis lupus familiaris; conditions: in vivo
[6] = biological target: T2, C-C chemokine receptor type 3 (Homo sapiens, UniProt P51677); assay: Agonist activity at CCR3 (unknown origin)
Procedure, shortened: (§1)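 β-arrestin assays run in both agonist and antagonist modes across a panel of 18 CXC and CC chemokine receptors.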

[7] = biological target: T3, C-C chemokine receptor type 4 (Homo sapiens, UniProt P51679); assay: Agonist activity at CCR4 (unknown origin); procedure, shortened: as §1
[8] = biological target: C-C chemokine receptor type 7 (Homo sapiens, UniProt P32248); assay: Agonist activity at CCR7 (unknown origin); procedure, shortened: as §1
[9] = biological target: T4, C-C chemokine receptor type 8 (Homo sapiens, UniProt P51685); assay: Agonist activity at CCR8 (unknown origin); procedure, shortened: as §1
[10] = biological target: C-C chemokine receptor type 9 (Homo sapiens, UniProt P51686); assay: Agonist activity at CCR9 (unknown origin); procedure, shortened: as §1
Chemerin-like receptor 1 [11] = biological target: T5, Chemerin-like receptor 1 (Homo sapiens, UniProt Q99788); assay: Agonist activity at CMKLR1 (unknown origin); procedure, shortened: as §1
[12] = biological target: CX3C chemokine receptor 1 (Homo sapiens, UniProt P49238); assay: Agonist activity at CX3CR1 (unknown origin); procedure, shortened: as §1
[13] = biological target: T6, C-X-C chemokine receptor type 1 (Homo sapiens, UniProt P25024); assay: Agonist activity at CXCR1 (unknown origin)
Procedure, shortened: (§2)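 Part of an 18-receptor CXC/CC chemokine receptor panel, each receptor run in β-arrestin recruitment assays in both agonist and antagonist modes.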

[14] = biological target: T1, C-X-C chemokine receptor type 2; assay: Agonist activity at TEV protease cleavage site linked GAL4-VP16-fused recombinant human CXCR2 expressed in cells assessed as induction of beta-arrestin recruitment by CCF4-AM-fluorescence based FRET assay; assay type: cell-based
Procedure, shortened: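 Part of an 18-receptor chemokine panel run in agonist and antagonist modes. Stable line carrying human CXCR2 linked to a TEV site and Gal4-VP16 was starved 24 h at 37 °C, 5% CO2, and incubated overnight with compound dispensed in DMSO. CCF4-AM substrate was loaded for 2 h at room temperature in the dark. Read-out was the background-subtracted 460/530 nm ratio, with sigmoidal curve fit.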

[15] = biological target: C-X-C chemokine receptor type 6 (Homo sapiens, UniProt O00574); assay: Agonist activity at CXCR6 (unknown origin); procedure, shortened: as §1
[16] = biological target: Atypical chemokine receptor 3 (Homo sapiens, UniProt P25106); assay: Agonist activity at CXCR7 (unknown origin); procedure, shortened: as §1
[17] = biological target: T2, C-C chemokine receptor type 3; assay: Antagonist activity at CCR3 (unknown origin); procedure, shortened: as §1
[18] = biological target: T3, C-C chemokine receptor type 4; assay: Antagonist activity at CCR4 (unknown origin); procedure, shortened: as §1
[19] = biological target: C-C chemokine receptor type 5 (Homo sapiens, UniProt P51681); assay: Antagonist activity at CCR5 (unknown origin); procedure, shortened: as §1
[20] = biological target: C-C chemokine receptor type 6 (Homo sapiens, UniProt P51684); assay: Antagonist activity at CCR6 (unknown origin); procedure, shortened: as §1
[21] = biological target: T4, C-C chemokine receptor type 8; assay: Antagonist activity at CCR8 (unknown origin); procedure, shortened: as §1
Chemerin-like receptor 1 [22] = biological target: T5, Chemerin-like receptor 1; assay: Antagonist activity at CMKLR1 (unknown origin); procedure, shortened: as §1
[23] = biological target: T6, C-X-C chemokine receptor type 1; assay: Antagonist activity at CXCR1 (unknown origin); procedure, shortened: as §2
[24] = biological target: C-X-C chemokine receptor type 4 (Homo sapiens, UniProt P61073); assay: Antagonist activity at CXCR4 (unknown origin); procedure, shortened: as §1
[25] = biological target: C-X-C chemokine receptor type 5 (Homo sapiens, UniProt P32302); assay: Antagonist activity at CXCR5 (unknown origin); procedure, shortened: as §1
Rattus norvegicus [26] = assay: Antiinflammatory activity in Wistar rat air pouch model assessed as inhibition of carrageenan-induced neutrophil infiltration administered po bid starting from day 3 post air reinflation at 4 hrs post carrageenan induction measured on day 6 post last dose; assay type: functional, organism-based
Procedure, shortened: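 Male Wistar rats aged 8–10 weeks received 20 mL air, then 10 mL re-inflations on days 3 and 6. Oral dosing of vehicle or 1, 3 or 10 mg/kg BID ran from day 3, given on day 6 just before re-inflation and 1 mL 2% carrageenan. Pouch lavage (4 mL PBS) was taken at 4 h, and neutrophils were counted on Giemsa-stained cytospins as % of vehicle.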

[27] = Intrinsic clearance in rat hepatocytes; assay type: ADME, cell-based, Hepatocyte

T4 sequence (P51685 whole entry): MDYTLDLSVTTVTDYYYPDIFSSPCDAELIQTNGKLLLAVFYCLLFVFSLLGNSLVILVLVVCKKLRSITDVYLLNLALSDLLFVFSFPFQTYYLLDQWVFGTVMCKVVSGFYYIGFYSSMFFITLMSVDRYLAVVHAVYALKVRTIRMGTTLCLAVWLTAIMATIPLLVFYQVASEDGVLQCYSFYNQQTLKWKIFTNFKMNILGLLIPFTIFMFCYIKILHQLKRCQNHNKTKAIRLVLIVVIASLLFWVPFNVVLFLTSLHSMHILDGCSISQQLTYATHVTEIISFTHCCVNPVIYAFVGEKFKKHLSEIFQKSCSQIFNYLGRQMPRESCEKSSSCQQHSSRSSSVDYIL
T3 sequence (P51679 whole entry): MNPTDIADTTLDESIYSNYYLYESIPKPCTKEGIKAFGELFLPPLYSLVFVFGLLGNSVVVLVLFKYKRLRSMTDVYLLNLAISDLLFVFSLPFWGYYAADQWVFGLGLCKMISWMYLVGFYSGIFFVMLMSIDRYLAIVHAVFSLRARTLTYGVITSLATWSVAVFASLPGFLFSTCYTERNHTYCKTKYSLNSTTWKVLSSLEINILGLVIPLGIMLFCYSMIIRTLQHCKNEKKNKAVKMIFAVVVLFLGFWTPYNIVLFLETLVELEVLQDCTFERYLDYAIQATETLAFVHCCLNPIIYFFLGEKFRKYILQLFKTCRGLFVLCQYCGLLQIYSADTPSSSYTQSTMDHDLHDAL
T6 sequence (P25024 whole entry): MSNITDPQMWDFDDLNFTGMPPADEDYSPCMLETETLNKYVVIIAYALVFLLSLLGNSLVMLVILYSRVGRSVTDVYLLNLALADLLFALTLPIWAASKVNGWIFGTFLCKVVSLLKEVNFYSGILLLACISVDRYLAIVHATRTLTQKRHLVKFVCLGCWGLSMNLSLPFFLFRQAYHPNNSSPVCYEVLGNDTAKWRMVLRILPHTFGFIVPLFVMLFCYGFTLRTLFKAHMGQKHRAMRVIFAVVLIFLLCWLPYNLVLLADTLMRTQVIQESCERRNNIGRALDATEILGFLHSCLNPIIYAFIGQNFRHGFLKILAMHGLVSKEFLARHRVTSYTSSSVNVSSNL
T5 sequence (Q99788 whole entry): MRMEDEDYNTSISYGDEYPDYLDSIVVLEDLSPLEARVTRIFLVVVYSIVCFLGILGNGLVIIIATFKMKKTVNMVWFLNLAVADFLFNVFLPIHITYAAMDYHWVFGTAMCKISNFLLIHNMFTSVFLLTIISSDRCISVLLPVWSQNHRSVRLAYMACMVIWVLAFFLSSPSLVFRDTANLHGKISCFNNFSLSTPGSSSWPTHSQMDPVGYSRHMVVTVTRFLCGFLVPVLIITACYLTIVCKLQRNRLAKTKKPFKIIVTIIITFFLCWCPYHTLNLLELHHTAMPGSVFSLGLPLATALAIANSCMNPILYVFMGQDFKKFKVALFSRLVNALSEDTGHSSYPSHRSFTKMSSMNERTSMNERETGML
T2 sequence (P51677 whole entry): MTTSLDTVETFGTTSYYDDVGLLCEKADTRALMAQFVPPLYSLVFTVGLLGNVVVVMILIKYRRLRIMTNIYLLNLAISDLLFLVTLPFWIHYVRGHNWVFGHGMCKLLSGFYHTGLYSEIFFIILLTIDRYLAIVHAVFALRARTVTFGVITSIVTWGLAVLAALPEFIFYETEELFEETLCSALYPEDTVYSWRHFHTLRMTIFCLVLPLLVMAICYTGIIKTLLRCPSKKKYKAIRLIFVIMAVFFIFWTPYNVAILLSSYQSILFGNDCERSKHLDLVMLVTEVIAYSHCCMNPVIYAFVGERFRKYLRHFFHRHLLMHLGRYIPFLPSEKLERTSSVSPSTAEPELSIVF
C-C chemokine receptor type 7, sequence (P32248 whole entry): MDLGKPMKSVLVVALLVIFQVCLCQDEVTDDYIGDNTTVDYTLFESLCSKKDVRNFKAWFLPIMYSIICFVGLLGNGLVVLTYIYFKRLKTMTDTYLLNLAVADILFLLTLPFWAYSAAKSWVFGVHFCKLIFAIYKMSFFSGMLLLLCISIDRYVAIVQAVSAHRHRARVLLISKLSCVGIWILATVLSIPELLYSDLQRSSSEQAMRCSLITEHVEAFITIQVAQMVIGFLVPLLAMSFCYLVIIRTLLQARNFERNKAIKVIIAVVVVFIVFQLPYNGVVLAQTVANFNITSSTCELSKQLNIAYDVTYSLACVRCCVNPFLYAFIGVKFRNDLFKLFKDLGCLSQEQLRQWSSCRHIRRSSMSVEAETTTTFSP
C-C chemokine receptor type 5, sequence (P51681 whole entry): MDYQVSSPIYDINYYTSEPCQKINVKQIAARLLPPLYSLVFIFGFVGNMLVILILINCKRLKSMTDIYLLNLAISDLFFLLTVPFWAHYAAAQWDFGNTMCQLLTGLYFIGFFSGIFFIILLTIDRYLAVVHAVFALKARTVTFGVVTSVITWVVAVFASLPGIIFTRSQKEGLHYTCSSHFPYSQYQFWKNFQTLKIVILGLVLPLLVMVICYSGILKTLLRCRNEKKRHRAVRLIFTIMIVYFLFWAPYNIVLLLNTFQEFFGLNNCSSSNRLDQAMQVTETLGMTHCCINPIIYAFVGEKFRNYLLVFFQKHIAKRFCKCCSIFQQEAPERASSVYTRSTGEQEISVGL
C-C chemokine receptor type 6, sequence (P51684 whole entry): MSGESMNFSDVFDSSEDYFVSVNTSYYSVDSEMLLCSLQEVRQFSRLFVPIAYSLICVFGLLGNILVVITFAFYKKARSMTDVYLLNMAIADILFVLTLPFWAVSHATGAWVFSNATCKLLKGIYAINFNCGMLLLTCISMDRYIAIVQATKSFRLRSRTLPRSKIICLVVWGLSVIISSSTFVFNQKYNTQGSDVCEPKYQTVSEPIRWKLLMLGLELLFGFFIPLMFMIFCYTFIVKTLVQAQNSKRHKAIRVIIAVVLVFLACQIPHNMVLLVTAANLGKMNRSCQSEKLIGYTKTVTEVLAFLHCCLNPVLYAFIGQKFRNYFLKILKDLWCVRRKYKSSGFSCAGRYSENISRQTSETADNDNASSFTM
C-C chemokine receptor type 9, sequence (P51686 whole entry): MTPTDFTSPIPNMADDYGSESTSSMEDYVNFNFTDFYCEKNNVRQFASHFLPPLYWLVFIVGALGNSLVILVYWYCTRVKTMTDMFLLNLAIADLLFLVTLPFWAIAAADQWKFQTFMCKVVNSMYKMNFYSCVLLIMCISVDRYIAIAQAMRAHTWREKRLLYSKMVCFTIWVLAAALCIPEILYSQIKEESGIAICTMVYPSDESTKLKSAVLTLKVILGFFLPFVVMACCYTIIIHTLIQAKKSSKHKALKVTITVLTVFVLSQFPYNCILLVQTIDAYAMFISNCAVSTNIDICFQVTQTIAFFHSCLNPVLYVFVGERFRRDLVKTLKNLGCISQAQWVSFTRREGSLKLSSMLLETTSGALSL
C-X-C chemokine receptor type 6, sequence (O00574 whole entry): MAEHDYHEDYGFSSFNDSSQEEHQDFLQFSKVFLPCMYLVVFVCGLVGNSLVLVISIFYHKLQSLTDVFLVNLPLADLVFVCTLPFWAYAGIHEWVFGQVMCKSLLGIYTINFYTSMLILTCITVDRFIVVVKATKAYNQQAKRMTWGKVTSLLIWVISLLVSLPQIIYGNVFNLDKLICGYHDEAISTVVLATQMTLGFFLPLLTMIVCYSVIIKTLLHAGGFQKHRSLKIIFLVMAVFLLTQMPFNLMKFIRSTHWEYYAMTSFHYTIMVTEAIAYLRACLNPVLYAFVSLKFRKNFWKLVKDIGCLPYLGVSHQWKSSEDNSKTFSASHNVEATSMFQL
C-X-C chemokine receptor type 4, sequence (P61073 whole entry): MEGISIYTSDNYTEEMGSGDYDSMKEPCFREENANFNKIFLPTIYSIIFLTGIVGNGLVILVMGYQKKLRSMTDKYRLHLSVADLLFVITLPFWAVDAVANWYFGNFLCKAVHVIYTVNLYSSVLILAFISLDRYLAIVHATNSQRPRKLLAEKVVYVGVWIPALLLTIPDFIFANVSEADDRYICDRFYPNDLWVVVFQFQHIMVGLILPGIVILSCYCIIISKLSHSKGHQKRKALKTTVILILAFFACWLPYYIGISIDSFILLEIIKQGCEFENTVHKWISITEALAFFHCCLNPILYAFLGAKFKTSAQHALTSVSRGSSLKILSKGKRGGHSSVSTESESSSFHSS
Atypical chemokine receptor 3, sequence (P25106 whole entry): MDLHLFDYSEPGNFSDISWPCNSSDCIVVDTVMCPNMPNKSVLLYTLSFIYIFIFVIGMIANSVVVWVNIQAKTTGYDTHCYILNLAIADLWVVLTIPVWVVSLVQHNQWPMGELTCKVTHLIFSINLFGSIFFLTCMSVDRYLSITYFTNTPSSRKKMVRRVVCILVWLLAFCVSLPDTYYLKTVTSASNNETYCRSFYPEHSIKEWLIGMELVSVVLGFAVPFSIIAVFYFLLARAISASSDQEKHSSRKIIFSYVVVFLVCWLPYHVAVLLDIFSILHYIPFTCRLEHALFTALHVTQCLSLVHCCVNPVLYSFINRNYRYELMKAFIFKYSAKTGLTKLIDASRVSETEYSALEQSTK
CX3C chemokine receptor 1, sequence (P49238 whole entry): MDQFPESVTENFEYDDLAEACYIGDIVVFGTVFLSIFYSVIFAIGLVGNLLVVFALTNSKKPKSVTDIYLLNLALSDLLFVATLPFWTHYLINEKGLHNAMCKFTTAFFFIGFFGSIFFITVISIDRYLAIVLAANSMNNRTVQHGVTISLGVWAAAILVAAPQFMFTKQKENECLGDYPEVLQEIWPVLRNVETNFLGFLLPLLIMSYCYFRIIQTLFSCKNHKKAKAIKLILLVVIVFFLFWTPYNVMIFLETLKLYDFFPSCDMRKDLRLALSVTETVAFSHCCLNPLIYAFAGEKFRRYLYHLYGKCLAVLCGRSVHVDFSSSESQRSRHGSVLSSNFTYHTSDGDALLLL

IC50 [1]: 0.0052 µM
Kp uu [2]: 0.63
AUC/dose (Rattus norvegicus [3]): 860 ng·h/mL/mg/kg
bioavailability [4]: 47%
Cmax [5]: 728 ng/mL
AUC/dose (Canis familiaris): 2298 ng·h/mL/mg/kg
EC50 [6]: > 10 µM
EC50 [7]: > 10 µM
EC50 [8]: > 10 µM
EC50 [9]: > 10 µM
EC50 [10]: > 10 µM
EC50 (Chemerin-like receptor 1 [11]): > 10 µM
EC50 [12]: > 10 µM
EC50 [13]: > 10 µM
EC50 [14]: > 10 µM
EC50 [15]: > 10 µM
EC50 [16]: > 10 µM
IC50 [17]: > 10 µM
IC50 [18]: > 10 µM
IC50 [19]: > 10 µM
IC50 [20]: > 10 µM
IC50 [21]: > 10 µM
IC50 (Chemerin-like receptor 1 [22]): > 10 µM
IC50 [23]: 3.8 µM
IC50 [24]: > 10 µM
IC50 [25]: > 10 µM
CLH [27]: 7.7 mL/min/g
SMILES: CC1=CCC[C@H]1NC(=O)Nc1ccc(Cl)c(S(=O)(=O)[C@@]2(C)CCOC2)c1O
inhibition (Mus musculus): Dose-dependent effect
inhibition (Rattus norvegicus [26]): Dose-dependent effect
